From ChEMBL document CHEMBL4014325
Activity calls are given as the source filed them. No cut-off for these calls is given here.

Experiments:
[1] = target: Cystic fibrosis transmembrane conductance regulator (Homo sapiens) (UniProt P13569); assay: Inhibition of human wild type CFTR expressed in FRT cells co-expressing halide sensitive YFP-H148Q assessed as reduction in forskolin induced cAMP activated chloride conductance by measuring decrease in iodide influx after 15 mins by fluorescence assay; assay type: cell-based
Sequence of Cystic fibrosis transmembrane conductance regulator (Homo sapiens) (P13569 whole entry, looked up): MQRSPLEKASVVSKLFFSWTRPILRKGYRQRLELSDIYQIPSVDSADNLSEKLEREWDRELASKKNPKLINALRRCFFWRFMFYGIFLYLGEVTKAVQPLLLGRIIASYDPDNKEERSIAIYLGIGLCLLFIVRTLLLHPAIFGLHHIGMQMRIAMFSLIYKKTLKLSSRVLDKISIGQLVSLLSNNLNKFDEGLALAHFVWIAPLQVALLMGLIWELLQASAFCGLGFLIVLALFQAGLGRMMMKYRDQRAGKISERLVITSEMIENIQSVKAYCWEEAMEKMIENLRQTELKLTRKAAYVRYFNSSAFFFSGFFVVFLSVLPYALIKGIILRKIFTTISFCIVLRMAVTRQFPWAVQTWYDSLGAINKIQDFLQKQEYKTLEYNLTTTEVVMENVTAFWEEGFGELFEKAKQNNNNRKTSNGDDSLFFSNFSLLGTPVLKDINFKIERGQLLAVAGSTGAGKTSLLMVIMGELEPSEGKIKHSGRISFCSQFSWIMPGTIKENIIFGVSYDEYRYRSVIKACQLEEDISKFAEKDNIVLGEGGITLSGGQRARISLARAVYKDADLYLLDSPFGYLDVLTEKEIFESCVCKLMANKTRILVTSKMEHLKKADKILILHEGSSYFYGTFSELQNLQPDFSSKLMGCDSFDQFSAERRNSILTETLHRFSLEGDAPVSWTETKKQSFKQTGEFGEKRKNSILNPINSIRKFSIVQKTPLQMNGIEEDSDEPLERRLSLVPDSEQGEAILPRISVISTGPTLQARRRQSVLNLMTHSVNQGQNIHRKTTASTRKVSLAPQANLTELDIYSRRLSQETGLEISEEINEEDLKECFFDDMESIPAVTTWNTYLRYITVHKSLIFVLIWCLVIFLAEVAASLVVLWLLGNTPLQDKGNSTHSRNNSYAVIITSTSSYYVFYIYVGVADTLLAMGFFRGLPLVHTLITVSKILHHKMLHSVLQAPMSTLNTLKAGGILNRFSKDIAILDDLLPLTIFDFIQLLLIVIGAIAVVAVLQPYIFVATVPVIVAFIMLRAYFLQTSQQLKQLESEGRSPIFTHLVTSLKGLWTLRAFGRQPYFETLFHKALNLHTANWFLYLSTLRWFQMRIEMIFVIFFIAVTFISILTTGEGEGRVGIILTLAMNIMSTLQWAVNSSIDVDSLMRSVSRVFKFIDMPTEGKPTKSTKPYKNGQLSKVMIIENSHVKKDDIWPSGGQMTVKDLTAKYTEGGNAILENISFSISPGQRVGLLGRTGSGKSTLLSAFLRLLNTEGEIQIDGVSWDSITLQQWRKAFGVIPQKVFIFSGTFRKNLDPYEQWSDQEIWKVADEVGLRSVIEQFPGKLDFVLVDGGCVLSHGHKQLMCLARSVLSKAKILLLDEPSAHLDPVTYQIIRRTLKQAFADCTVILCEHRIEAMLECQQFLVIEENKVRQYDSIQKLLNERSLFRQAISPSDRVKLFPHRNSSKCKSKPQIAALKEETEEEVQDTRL
How it was run: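 FRT cells co-expressing YFP and wild-type CFTR, washed with PBS. Incubated 15 min with compound in PBS containing 20 μM forskolin. Plate reader baseline 2 s, then 12 s after rapid addition of I⁻-containing solution; initial I⁻ influx rate computed.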

[2] = target: T1, Anoctamin-2 (Homo sapiens, UniProt Q9NQ90); assay: Inhibition of TMEM16B (unknown origin) expressed in FRT cells assessed as reduction of ATP-induced chloride conductance preincubated for 20 mins followed by ATP addition by short-circuit current assay; assay type: cell-based
T1 sequence (Q9NQ90 whole entry): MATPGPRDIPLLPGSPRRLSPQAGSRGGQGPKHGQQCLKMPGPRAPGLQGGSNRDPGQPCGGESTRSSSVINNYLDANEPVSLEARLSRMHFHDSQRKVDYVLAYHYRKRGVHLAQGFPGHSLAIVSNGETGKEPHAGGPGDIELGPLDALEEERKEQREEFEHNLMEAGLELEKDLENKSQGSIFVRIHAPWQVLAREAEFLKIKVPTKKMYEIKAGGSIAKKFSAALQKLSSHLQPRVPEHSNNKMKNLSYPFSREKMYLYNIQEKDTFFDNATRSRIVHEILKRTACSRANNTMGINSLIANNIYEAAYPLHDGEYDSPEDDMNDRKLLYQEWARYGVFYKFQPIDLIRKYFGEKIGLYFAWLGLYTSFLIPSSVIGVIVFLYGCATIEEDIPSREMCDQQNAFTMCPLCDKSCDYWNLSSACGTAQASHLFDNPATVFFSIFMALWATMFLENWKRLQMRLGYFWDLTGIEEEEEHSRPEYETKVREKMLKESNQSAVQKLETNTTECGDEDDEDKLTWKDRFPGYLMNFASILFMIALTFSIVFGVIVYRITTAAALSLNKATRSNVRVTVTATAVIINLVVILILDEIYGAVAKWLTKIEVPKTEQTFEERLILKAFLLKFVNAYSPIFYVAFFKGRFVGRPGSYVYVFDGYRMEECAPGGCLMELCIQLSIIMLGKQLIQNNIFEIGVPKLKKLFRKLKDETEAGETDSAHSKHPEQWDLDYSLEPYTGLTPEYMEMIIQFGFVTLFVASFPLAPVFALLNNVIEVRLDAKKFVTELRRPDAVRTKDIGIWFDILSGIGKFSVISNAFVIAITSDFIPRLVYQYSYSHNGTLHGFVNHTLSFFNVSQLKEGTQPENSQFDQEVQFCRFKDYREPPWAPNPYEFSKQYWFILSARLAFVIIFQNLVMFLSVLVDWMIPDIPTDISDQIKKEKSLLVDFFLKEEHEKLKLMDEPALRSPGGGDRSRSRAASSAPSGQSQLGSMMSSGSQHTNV

[3] = Cytotoxicity against human HT-29 cells assessed as cell survival at 5 uM after 8 hrs by alamar blue assay relative to control; assay type: cell-based; settings: read-out: Survival
How it was run: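 Cells cultured overnight, then exposed to compound at 5 μM for 8 h. Viability read by Alamar Blue per kit instructions. Table reports n=3.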

[4] = target: T2, Anoctamin-1 (Homo sapiens, UniProt Q5XXA6); assay: Inhibition of human TMEM16A expressed in FRT cells assessed as reduction of ATP-induced in chloride conductance preincubated for 5 mins followed by ATP addition by short-circuit current assay; assay type: cell-based
T2 sequence (Q5XXA6 whole entry): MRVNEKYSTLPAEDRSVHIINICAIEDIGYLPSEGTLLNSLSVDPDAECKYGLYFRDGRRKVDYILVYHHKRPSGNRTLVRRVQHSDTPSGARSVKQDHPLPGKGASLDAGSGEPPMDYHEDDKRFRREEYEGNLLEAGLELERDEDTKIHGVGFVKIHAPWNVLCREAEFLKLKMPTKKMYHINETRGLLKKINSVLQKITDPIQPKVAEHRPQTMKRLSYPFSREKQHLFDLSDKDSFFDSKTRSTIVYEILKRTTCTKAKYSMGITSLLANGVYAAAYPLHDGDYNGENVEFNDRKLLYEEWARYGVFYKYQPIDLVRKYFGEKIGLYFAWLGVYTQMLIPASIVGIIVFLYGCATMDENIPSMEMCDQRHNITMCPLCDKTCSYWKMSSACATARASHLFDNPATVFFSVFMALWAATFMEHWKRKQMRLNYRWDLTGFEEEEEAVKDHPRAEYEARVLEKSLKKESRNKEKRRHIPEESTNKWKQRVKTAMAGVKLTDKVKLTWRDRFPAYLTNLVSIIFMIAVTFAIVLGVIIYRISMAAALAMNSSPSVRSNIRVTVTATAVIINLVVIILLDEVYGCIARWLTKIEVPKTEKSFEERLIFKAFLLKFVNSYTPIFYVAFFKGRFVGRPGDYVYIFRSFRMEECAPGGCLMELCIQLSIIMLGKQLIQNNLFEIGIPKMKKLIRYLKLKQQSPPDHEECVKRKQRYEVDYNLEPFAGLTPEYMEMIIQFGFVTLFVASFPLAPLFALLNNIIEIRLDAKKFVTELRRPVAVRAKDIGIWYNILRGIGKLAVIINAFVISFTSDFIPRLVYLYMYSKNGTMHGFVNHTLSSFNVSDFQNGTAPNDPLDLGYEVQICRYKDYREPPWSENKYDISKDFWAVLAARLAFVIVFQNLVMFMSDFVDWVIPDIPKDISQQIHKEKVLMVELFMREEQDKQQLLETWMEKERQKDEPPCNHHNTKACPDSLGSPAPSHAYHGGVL

[5] = Drug level in aqueous solution treated with 2-(2-Bromo-2,2-difluoro-acetylamino)-5,6,7,8-tetrahydro-4H-cyclohepta[b]thiophene-3-carboxylicacid-o-tolylamide after 3 days by ESI-LCMS analysis
How it was run: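 Duplicate samples of 100 μM compound in H₂O (20% DMSO) with 100 μM 5-chloro-3-phenyl-2,1-benzisoxazole as internal standard. Kept at 25 °C for 3 days and analysed daily by ESI-LCMS for the parent compound and the oxalamic acid degradation product.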

[6] = tested on: Liver; assay: Metabolic stability in rat liver microsomes at 10 uM after 180 mins in presence of NADPH by LC/MS analysis; assay type: ADME, microsome; settings: 3 h
How it was run: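 10 μM compound shaken at 37 °C with rat liver microsomes (1 mg protein/mL) in 100 mM potassium phosphate buffer with 1 mM NADPH, sampled at 2–180 min. Quenched on ice with ice-cold ethyl acetate, centrifuged, supernatant dried and redissolved. Parent compound quantified by C₁₈ reverse-phase LC/MS (5–95% acetonitrile gradient); mean ± SEM, n=3.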

[7] = target: T2, Anoctamin-1; assay: (§1) Inhibition of human TMEM16A expressed in FRT cells co-expressing iodide sensitive fluorescent protein YFP-H148Q/I152L/F46L assessed as reduction in ATP-induced Ca2+ activation-mediated chloride current by measuring decrease in iodide influx preincubated for 10 mins followed by ATP/iodide addition by fluorescence assay; assay type: cell-based
How it was run: (§2)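 FRT cells stably expressing human TMEM16A and YFP, plated at 20,000 cells/well and used 24–48 h later. An equal volume of 140 mM I⁻ solution containing 300 μM ATP was added, and reading continued 12 s at 400 ms/point. Initial I⁻ influx rate fitted by nonlinear regression; IC₅₀ from concentration-inhibition data.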

[8] = Solubility of compound in DMSO; assay type: physicochemical
[9] = target: T1, Anoctamin-2; assay: as §1, with “TMEM16B” for “TMEM16A”; assay type: cell-based
How it was run: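 FRT cells co-expressing YFP and TMEM16B, given compound for 10 min, then I⁻ solution with ATP added. Fluorescence read by plate reader; initial I⁻ influx rate computed. IC₅₀ from concentration-inhibition data; n=3.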

[10] = target: T2, Anoctamin-1; assay: Inhibition of TMEM16A (unknown origin) expressed in Xenopus laevis oocytes at -60 mV holding potential by voltage-clamp assay
[11] = Inhibition of calcium activated chloride channel in ATP-activated human HT-29 cells expressing YFP-H148Q/152L assessed as reduction in iodide influx preincubated for 10 mins followed by ATP addition by fluorescence assay
How it was run: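 Endogenous non-TMEM16A CaCC in HT-29 cells expressing YFP, read by plate reader. Initial rate of I⁻ influx taken as a linear measure of channel function. IC₅₀ from concentration-inhibition data; n=3.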

[12] = target: T3, Anoctamin-1 (Homo sapiens) (UniProt Q5XXA6); assay: as §1; assay type: cell-based; how it was run: as §2
T3 sequence (whole entry): T2 sequence (Q5XXA6 whole entry)

In the case of CCc1c(C)nc(SCC(=O)Nc2nc(-c3ccc(OC)cc3)cs2)nc1O, the inhibition [1] is reported as “inactive”, the IC50 [2] is reported as 4 µM and the viability at 8 h, 5 µM [3] is reported as 97%. It also gave an IC50 [4] of 1 µM.

With Cc1ccccc1NC(=O)c1c(NC(=O)C(O)(F)F)sc2c1CCCCC2 the Drug metabolism [5] was “Metabolite detected”.

In the case of COc1ccccc1/C=N/NC(=O)COc1ccc(Cl)cc1C, the inhibition [1] is reported as “inactive” and the Stability [6] is reported as “Unstable”.

In the case of CCC(=O)Nc1sc2c(c1C(=O)Nc1ccccc1C)CCCCC2, the IC50 [7] is reported as greater than 20 µM.

In the case of O=C(Nc1ccccc1OC(F)(F)F)c1c(NC(=O)C(F)(F)Br)sc2c1CCC2, the solubility [8] is reported as “Insoluble”.

For Cc1ccccc1NC(=O)c1c(NC(=O)C(=O)F)sc2c1CCCCC2, the Drug metabolism [5] was “Metabolite detected”.

CCC(=O)Nc1sc2c(c1C(=O)Nc1ccccc1OC(F)(F)F)CCCCC2 gave an IC50 [7] greater than 20 µM.

In the case of O=C(Nc1ccc(F)cc1)c1c(NC(=O)C(F)(F)I)sc2c1CCCCC2, the inhibition [1] is reported as “inactive”.

In the case of Cc1ccccc1NC(=O)c1c(NC(=O)C(F)(F)Cl)sc2c1CCCCC2, the inhibition [1] is reported as “inactive” and the viability at 8 h, 5 µM [3] is reported as 98%.

In the case of Cc1ccccc1NC(=O)c1c(NC(=O)C(F)(F)I)sc2c1CCCCC2, the inhibition [1] is reported as “inactive” and the viability at 8 h, 5 µM [3] is reported as 96%.

For COc1cc(Nc2ccc([N+](=O)[O-])cc2C(=O)O)cc2ccccc12, the IC50 [9] was 13 µM, the inhibition [1] was “inactive” and the IC50 [10] was 0.08 µM. The viability at 8 h, 5 µM [3] was 100%, the IC50 [11] was greater than 20 µM and the IC50 [4] was 1.6 µM.

For O=C(Nc1ccccc1OC(F)(F)F)c1c(NC(=O)C(F)(F)Cl)sc2c1CCC2, the solubility [8] was “Insoluble”.

With Cc1ccccc1NC(=O)c1c(NC(=O)C(=O)O)sc2c1CCCCC2 the Drug metabolism [5] was “Metabolite detected”.

For O=C(Nc1ccccc1)c1c(NC(=O)C(F)(F)F)sc2c1CCCCC2, the inhibition [1] was “inactive”.

With Cc1ccccc1NC(=O)c1c(NC(=O)C(F)(F)F)sc2c1CCCCC2 the inhibition [12] was “Dose-dependent effect”, the inhibition [1] was “inactive” and the viability at 8 h, 5 µM [3] was 99%. It also gave an IC50 [11] of 4 µM.
